{"source": "ChEMBL document CHEMBL1275598", "about": "“In vitro activity of ceftaroline against community-associated methicillin-resistant, vancomycin-intermediate, vancomycin-resistant, and daptomycin-nonsusceptible Staphylococcus aureus isolates” (2010)", "key": {"Staphylococcus aureus [1]": {"tested_on": "Staphylococcus aureus", "test": "Antimicrobial activity against vancomycin resistant Staphylococcus aureus VRS-4 expressing SCCmec type 4 element by microdilution method in presence of 50 mg/L calcium"}, "Staphylococcus aureus [2]": {"tested_on": "Staphylococcus aureus", "test": "Antimicrobial activity against vancomycin resistant Staphylococcus aureus VRS-7 expressing SCCmec element by microdilution method in presence of 50 mg/L calcium", "type": "functional", "summary_of_the_method": "(§1)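 Broth microdilution per CLSI in cation-adjusted Mueller-Hinton broth supplemented with calcium to 50 mg/liter final. Antibiotic powders were reconstituted per CLSI. The MIC was read visually as the lowest drug concentration with no visible growth. S. aureus ATCC 29213 and E. faecalis ATCC 29212 served as control strains.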"}, "Staphylococcus aureus [3]": {"tested_on": "Staphylococcus aureus", "test": "Antimicrobial activity against community-acquired methicillin-resistant Staphylococcus aureus by microdilution method in presence of 50 mg/L calcium", "type": "functional", "summary_of_the_method": "(§2)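 Daptomycin MIC by CLSI broth microdilution in cation-adjusted Mueller-Hinton broth, supplemented with calcium to a final 50 mg/liter. Read visually as the lowest concentration with no visible growth. ATCC 29213 and E. faecalis ATCC 29212 served as controls. CA-MRSA and DNSSA isolates came from patients at the study hospital; VISA isolates came from NARSA.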"}, "Staphylococcus aureus [4]": {"tested_on": "Staphylococcus aureus", "test": "Antimicrobial activity against vancomycin-intermediate Staphylococcus aureus assessed as susceptible isolates by microdilution method in presence of 50 mg/L calcium", "type": "functional", "summary_of_the_method": "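Broth microdilution MIC per CLSI in cation-adjusted Mueller-Hinton broth, with calcium added to a final 50 mg/liter for daptomycin testing. MIC is the lowest drug concentration with no visible growth, read by eye. Percent susceptible was assigned from CLSI breakpoints. S. aureus ATCC 29213 and E. faecalis ATCC 29212 served as control strains.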"}, "Staphylococcus aureus [5]": {"tested_on": "Staphylococcus aureus", "test": "Antimicrobial activity against vancomycin-resistant Staphylococcus aureus assessed as susceptible isolates by microdilution method in presence of 50 mg/L calcium", "type": "functional", "summary_of_the_method": "as §1"}, "Staphylococcus aureus [6]": {"tested_on": "Staphylococcus aureus", "test": "Antimicrobial activity against vancomycin intermediate Staphylococcus aureus NRS-3 expressing SCCmec type 2 element by microdilution method in presence of 50 mg/L calcium", "type": "functional", "summary_of_the_method": "as §2"}, "Staphylococcus aureus [7]": {"tested_on": "Staphylococcus aureus", "test": "Antimicrobial activity against vancomycin intermediate Staphylococcus aureus NRS-4 expressing SCCmec type 2 element by microdilution method in presence of 50 mg/L calcium", "type": "functional", "summary_of_the_method": "as §2"}, "Staphylococcus aureus [8]": {"tested_on": "Staphylococcus aureus", "test": "Antimicrobial activity against vancomycin intermediate Staphylococcus aureus NRS-18 expressing SCCmec type 2 element by microdilution method in presence of 50 mg/L calcium", "type": "functional", "summary_of_the_method": "as §2"}, "Staphylococcus aureus [9]": {"tested_on": "Staphylococcus aureus", "test": "Antimicrobial activity against vancomycin intermediate Staphylococcus aureus NRS-22 expressing SCCmec type 2 element by microdilution method in presence of 50 mg/L calcium", "type": "functional", "summary_of_the_method": "as §2"}, "Staphylococcus aureus [10]": {"tested_on": "Staphylococcus aureus", "test": "Antimicrobial activity against vancomycin intermediate Staphylococcus aureus NRS-26 expressing SCCmec type 2 element by microdilution method in presence of 50 mg/L calcium", "type": "functional", "summary_of_the_method": "as §2"}, "Staphylococcus aureus [11]": {"tested_on": "Staphylococcus aureus", "test": "Antimicrobial activity against vancomycin intermediate Staphylococcus aureus NRS-27 expressing SCCmec type 2 element by microdilution method in presence of 50 mg/L calcium", "type": "functional", "summary_of_the_method": "as §2"}, "Staphylococcus aureus [12]": {"tested_on": "Staphylococcus aureus", "test": "Antimicrobial activity against vancomycin intermediate Staphylococcus aureus NRS-68 expressing SCCmec type 2 element by microdilution method in presence of 50 mg/L calcium", "type": "functional", "summary_of_the_method": "as §2"}, "Staphylococcus aureus [13]": {"tested_on": "Staphylococcus aureus", "test": "Antimicrobial activity against vancomycin intermediate Staphylococcus aureus NRS-76 expressing SCCmec type 2 element by microdilution method in presence of 50 mg/L calcium", "type": "functional", "summary_of_the_method": "as §1"}}, "data": [{"smiles": "CCCCCCCCCC(=O)N[C@@H](Cc1c[nH]c2ccccc12)C(=O)N[C@H](CC(N)=O)C(=O)N[C@@H](CC(=O)O)C(=O)N[C@@H]1C(=O)NCC(=O)N[C@@H](CCCN)C(=O)N[C@@H](CC(=O)O)C(=O)N[C@H](C)C(=O)N[C@@H](CC(=O)O)C(=O)NCC(=O)N[C@H](CO)C(=O)N[C@@H]([C@H](C)CC(=O)O)C(=O)N[C@@H](CC(=O)c2ccccc2N)C(=O)O[C@@H]1C", "values": [{"measurement": "MIC", "setting": "Staphylococcus aureus [1]", "value": 0.5, "unit": "µg/mL"}, {"measurement": "MIC", "setting": "Staphylococcus aureus [2]", "value": 1, "unit": "µg/mL"}, {"measurement": "MIC50", "setting": "Staphylococcus aureus [3]", "value": 0.5, "unit": "µg/mL"}, {"measurement": "MIC90", "setting": "Staphylococcus aureus [3]", "value": 1, "unit": "µg/mL"}, {"measurement": "Activity", "setting": "Staphylococcus aureus [4]", "value": 35, "unit": "%"}, {"measurement": "Activity", "setting": "Staphylococcus aureus [5]", "value": 100, "unit": "%"}, {"measurement": "MIC", "setting": "Staphylococcus aureus [6]", "value": 4, "unit": "µg/mL"}, {"measurement": "MIC", "setting": "Staphylococcus aureus [7]", "value": 1, "unit": "µg/mL"}, {"measurement": "MIC", "setting": "Staphylococcus aureus [8]", "value": 1, "unit": "µg/mL"}, {"measurement": "MIC", "setting": "Staphylococcus aureus [9]", "value": 2, "unit": "µg/mL"}, {"measurement": "MIC", "setting": "Staphylococcus aureus [10]", "value": 4, "unit": "µg/mL"}, {"measurement": "MIC", "setting": "Staphylococcus aureus [11]", "value": 1, "unit": "µg/mL"}, {"measurement": "MIC", "setting": "Staphylococcus aureus [12]", "value": 1, "unit": "µg/mL"}, {"measurement": "MIC", "setting": "Staphylococcus aureus [13]", "value": 2, "unit": "µg/mL"}]}]}
